# Shown are actives, neighbours in structure and some others; about 1.9% of the full set was active somewhere.
# DNMT1 inh: blocks human DNA methyltransferase DNMT1; P26358; DNMT1 molecular beacon, Hinp1I cleavage, fluorescence; inhibition (reported as % activation of signal), % at 10 µM; 0.83% of 360,000 active; AID 588458; in the data active = inhibition above about 50%
# CSN inh: CSN deneddylation inhibition; AID 651999; Purified CSN, SCF-Nedd8-OG deneddylation, fluorescence polarization; 0.38% of 360,000 active; inhibition, % at 12.5 µM;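 active = pattern-corrected inhibition above about 35%, with an unprinted fluorescence ratio check between 0.5 and 1.5, limit read from the data, passing the limit was not always enough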
# Target sequence (Q92905 whole entry, looked up, one chain of several): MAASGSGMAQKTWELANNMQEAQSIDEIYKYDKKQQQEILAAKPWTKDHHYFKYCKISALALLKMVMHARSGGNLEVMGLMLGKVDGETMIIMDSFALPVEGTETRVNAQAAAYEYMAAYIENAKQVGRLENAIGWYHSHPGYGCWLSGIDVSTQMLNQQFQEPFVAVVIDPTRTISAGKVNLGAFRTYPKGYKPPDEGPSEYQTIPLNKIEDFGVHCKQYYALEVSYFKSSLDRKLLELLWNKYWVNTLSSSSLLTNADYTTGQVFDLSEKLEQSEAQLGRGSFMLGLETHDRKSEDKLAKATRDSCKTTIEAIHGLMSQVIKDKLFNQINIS
#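 Schedule: reaction 90 min, room temperature / Assay system: HEK293T-derived human Csn5 enzyme / Input: Csn5 at 0.24 nM final / Measure: inhibition of Csn5 cleavage, % / Control set: substrate-only high control, full reaction low control / Technique: fluorescence polarization of the substrate / Buffer or medium: Tris/NaCl/DTT buffer, pH 7.5 / Reagent: SCFSkp2-Nedd8OG substrate at 10 nM final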
# STEP block: STEP (human) phosphatase inhibition; P54829; recombinant STEP, OMFP fluorogenic substrate, fluorescence; inhibition, % at 20 µM; 0.25% of 360,000 active;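 active = inhibition at 20 µM, scaled per plate between control wells, above about 37%, limit read from the data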
#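 Assay system: isolated STEP enzyme / Timing: 20 min at room temperature, dark / Doses: 20 µM, 1% DMSO / Technique: fluorescence intensity, excitation 480 nm, emission 540 nm / Reagent: fluorogenic phosphatase substrate OMFP at 25 µM final / Measure: percent inhibition scaled to no-enzyme and uninhibited-enzyme controls, plate-pattern corrected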
# LMPTP block: LMPTP (human) inhibition; inhibition, % at 20 µM; recombinant LMPTP-A, OMFP fluorogenic substrate, fluorescence intensity; 0.22% of 360,000 active; AID 651560;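 active = compounds that cut the enzyme signal by at least half of the control window in the single-dose screen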
#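 material = LMPTP-A | quantity = 0.625 nM enzyme | reagent = OMFP substrate, 400 µM final | buffer or medium = Bis-Tris pH 6.0, DTT, detergent | detection = endpoint fluorescence intensity from OMFP dephosphorylation | dosing = single 20 µM dose | read-out basis = % inhibition relative to no-enzyme and uninhibited control wells | control set = no-enzyme and uninhibited controls | timing = 50 min at room temperature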
# Scp1 inh: blocks human Scp-1 phosphatase activity; Recombinant Scp1, phosphopeptide, malachite green phosphate absorbance; inhibition, % at 20 µM; 0.88% of 340,000 active; AID 493091;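 active = inhibition above about 50% at 20 µM, limit read from the data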
# Target sequence (Q9GZU7 76-261 limits assumed): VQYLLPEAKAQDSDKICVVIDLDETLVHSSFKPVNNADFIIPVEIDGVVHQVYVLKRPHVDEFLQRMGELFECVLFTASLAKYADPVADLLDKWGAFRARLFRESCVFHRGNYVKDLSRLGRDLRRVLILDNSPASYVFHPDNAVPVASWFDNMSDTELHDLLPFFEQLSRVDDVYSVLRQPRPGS
#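 Test system: SCP-1 phosphatase catalytic domain, residues 76-261; measured by: colorimetric phosphate reagent with accelerator and stabiliser, absorbance at 630 nm; timing: enzyme reaction 45 min at room temperature, colour 5 min, stabilisation 30 min; also added: Phosphorylated 17-residue peptide substrate; compound dosing: one concentration, 20 µM, with 1.0% DMSO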
# SUMO1 PPI mod: SUMO1-SIM interaction modulation | P63165 | SUMO1 binding to a labelled peptide, TR-FRET, 1 h | inhibition, % at 20 µM | 0.33% of 360,000 active | AID 602429; in the data active = inhibition above about 37%
# Target sequence (P63165 whole entry, looked up): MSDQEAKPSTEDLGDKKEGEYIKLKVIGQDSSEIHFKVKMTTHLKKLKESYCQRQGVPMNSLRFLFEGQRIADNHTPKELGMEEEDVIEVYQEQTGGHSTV
# Numbers stand for hits; - = inactive; . = not tested or not shown; + = active, no number.
SMILES,DNMT1 inh,CSN inh,STEP block,LMPTP block,Scp1 inh,SUMO1 PPI mod
CCOC(=O)C1CCN(C(=O)c2ccc(NS(=O)(=O)c3ccc4[nH]c(=O)[nH]c4c3)cc2)CC1,-,-,-,-,-,-
CCc1ccccc1OCC(=O)Nc1ccc(N2CCCC2)cc1C,53.3,-,-,-,-,-
O=C1CCCC(=O)N1c1ccc(N2CCOCC2)c([N+](=O)[O-])c1,-,-,-,-,-,-
O=C(O)C1Nc2c(O)cccc2C2C=CCC12 (stereo not drawn),103,-,-,74,71,-
CCOC(=O)N1CCN(c2cc(NCCC(=O)O)c3c4c(onc24)-c2ccccc2C3=O)CC1,67,-,-,-,76,44
C=CCn1c(=O)/c(=C/c2ccc(O)cc2)s/c1=C(/C#N)c1nnc2n1CCCCC2,-,97,-,-,-,-
CCOc1ccc(S(=O)(=O)Nc2nc3ccccc3nc2-n2ccc(=NC(=O)c3cccs3)cc2)cc1,-,45.7,-,-,-,-
Cc1noc(C)c1S(=O)(=O)Nc1ccc2c(c1)C(=O)N([C@H](C)CO)C[C@H](C)[C@@H](CN(C)C(=O)Nc1ccc3c(c1)OCO3)O2,-,-,-,-,76.4,-
CCCCCCCCCCCCCCCC[n+]1ccc(C(N)=O)cc1,-,-,-,-,-,52
Cc1ccc2nc(-c3ccc(O)cc3)oc2c1,-,-,-,-,-,-
N#Cc1ccsc1NC(=O)c1ccc2ncsc2c1,-,58.9,-,-,.,-
Nc1nc(-c2ccccc2)nn1S(=O)(=O)c1ccccc1,-,-,-,-,-,-
CCCCN(C(=O)c1cc(-c2ccco2)nc2ccccc12)c1c(N)n(CCC)c(=O)[nH]c1=O,52.6,-,-,-,61.1,-
NNc1nc(C(F)(F)F)nc2ccccc12,-,-,-,-,-,-
COc1ccc(C(=O)Nc2nc3cc4c(cc3s2)OCCO4)c(OC)c1,-,-,-,-,-,47.3
CCOC(=O)CN1C(=O)S/C(=C/c2ccc(N3CCCCC3)o2)C1=O,-,-,-,-,-,-
Cc1ccc(CC(=O)Nc2ncc([N+](=O)[O-])s2)cc1,-,-,-,-,-,-
O=C1C(c2ccnc3ccccc23)=C(O)c2ccccc21,52,-,-,-,-,-
COc1ccc(Cl)cc1S(=O)(=O)N1CCC(C(=O)NCC2CCCO2)CC1 (stereo not drawn),-,-,-,-,-,-
CCc1c(C)sc(NC(=O)c2cc(-c3ccco3)on2)c1C#N,-,-,-,-,-,-
O=C1C(=Cc2ccco2)C(=O)c2ccccc21,-,-,-,-,-,-
Cc1cccc(C)c1NC(=O)NCCSc1snnc1C,-,35.5,-,-,-,-
c1ccc(-c2cc(NCCN3CCCCC3)c3ccccc3n2)cc1,-,-,-,90.3,-,-
O=c1c2c3nc4ccccc4nc3n(Cc3ccccc3)c2ncn1Cc1ccco1,-,-,-,61.5,-,-
O=C(CSc1ccc(-c2nc3ccccc3[nH]2)cn1)Nc1ccc(S(=O)(=O)N2CCCC2)cc1,-,-,-,-,-,-
SMILES,DNMT1 inh,CSN inh,STEP block,LMPTP block,Scp1 inh,SUMO1 PPI mod
Cc1ccc(OCCOc2ccc(Br)cc2)c([N+](=O)[O-])n1,-,-,-,-,-,-
COc1cccc(NC(=O)c2ccn(C)n2)c1,-,-,-,-,-,-
CCCCNc1c2c3c(cccc3n(C)c1=O)C(=O)c1ccccc1-2,192,-,-,-,-,-
COc1ccc(N=Nc2ccc(O)c3ncccc23)cc1,71.0,-,-,-,-,51.1
CC(=O)c1cccc(-c2ccc3c(=O)[nH]c(Nc4ccccc4)cc3c2)c1,105.3,54.6,-,-,-,-
Cc1nn(-c2ccccc2)c(C)c1NC(=O)COc1ccc([N+](=O)[O-])cc1,-,-,-,-,-,-
CC(C)n1cc(CN2CCCC(CNS(=O)(=O)c3cccc4cccnc34)C2)cn1 (stereo not drawn),-,-,-,-,-,-
COCCN(C(=O)CSc1nnc(-c2ccncc2)n1C)c1c(N)n(CC(C)C)c(=O)[nH]c1=O,-,-,-,-,-,-
Cc1cccc(-n2nc3c(c2NC(=O)c2ccco2)CSC3)c1C,86.5,36.4,-,-,-,-
CCOC(=O)C12CNC(=O)C(C(=O)OCC)(CNC1=O)C2,-,-,-,-,-,40
COc1ccc(COC[C@H](C)[C@H](O)[C@@H](C)[C@H]2OC(=O)[C@@H]2C)cc1,-,-,-,-,-,37.8
NN1C(=O)/C(=C\c2ccco2)SC1=S,51.6,-,-,-,-,-
CCN(CC)C1=CC2=CC(=C(C#N)C#N)CCC2CC1 (stereo not drawn),+,-,-,-,-,-
O=C(OCCC12CC3CC(CC(C3)C1)C2)c1ccc(NCc2cc(O)ccc2O)cc1,-,-,-,-,70.2,-
Cc1cccc(S(=O)C(c2ccccc2)c2ccccc2)c1 (stereo not drawn),-,-,-,-,-,-
COc1ccc(NC(=S)NCc2cccnc2)cc1OC,-,-,-,-,-,-
CCCCn1c(N)c(N(CCOC)C(=O)c2ccc(C)c(S(=O)(=O)N3CCCCC3)c2)c(=O)[nH]c1=O,-,-,-,-,-,-
CCC(C)C(=O)OCC1(c2ccc(C)cc2OC(=O)C(C)C)CO1 (stereo not drawn),-,-,-,-,52.8,-
CC(C)C(C(=O)O)N1C(=O)/C(=C/c2cccn2C)SC1=S (stereo not drawn),-,66,-,-,-,-
c1coc(-c2nnc(-c3ccco3)nn2)c1,116,-,91,-,71,92
CCN(c1ccccc1)S(=O)(=O)c1cc(C(=O)OC2CCOC2=O)ccc1C (stereo not drawn),-,-,-,-,-,-
Cc1c(Cl)cnc(NC(=O)COC(=O)/C=C/c2ccco2)c1Cl,-,-,-,-,-,-
CCOc1cc(N2CCOCC2)c(OCC)cc1NC1=NCCCCC1,-,-,-,-,-,-
CCN(CC)CCN(Cc1cc2cc3c(cc2[nH]c1=O)OCO3)C(=S)NCc1ccco1,-,35.1,-,-,-,-
OCCCNc1ncnc2c1ncn2[C@H]1CN(Cc2ccco2)C[C@@H](CO)O1,-,-,-,-,.,-
NN1C(=O)c2cccc3c(C(=O)O)ccc(c23)C1=O,-,-,-,-,-,-
N#CCC(=O)Nc1ccc(C(=O)OCC(=O)NC(=O)NCc2ccco2)cc1,-,35.6,-,-,-,-
